Data published in ChEMBL document CHEMBL1148788 (J Med Chem, 2007).
The source made the active and inactive calls. The rule behind the calls is not given here.

Assays:
[1] = Displacement of [3H]methyllycaconitine from chimeric alpha7nAChR Y195A mutant/5HT3A receptor in tsA201 cells; format: cell-based, Homo sapiens
How it was run: (§1)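 tsA-201 cells transiently transfected with 4 µg WT or mutant α7/5-HT3A chimera and assayed 2 days later. Membranes washed twice at 50000g in 50 mM Tris-HCl pH 7.2. Incubated with 0.5 nM [3H]MLA and compound for 2.5 h at room temperature with shaking; nonspecific binding with 5 mM (S)-nicotine. PEI-soaked GF/C filtration, scintillation counting. Ki derived; duplicate, 3–7 experiments.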

[2] = Displacement of [3H]methyllycaconitine from chimeric alpha7nAChR W55Y mutant/5HT3A receptor in tsA201 cells; format: cell-based, Homo sapiens; how it was run: as §1
[3] = Antagonist activity at human alpha7 nAChR W149Y mutant co-expressed with human Ric3 in tsA201 cells by FMP assay; format: functional, cell-based
[4] = Displacement of [3H]methyllycaconitine from chimeric alpha-7nAChR S148A mutant /5HT3A receptor in tsA201 cells; format: cell-based, Homo sapiens; how it was run: as §1
[5] = biological target: Neuronal acetylcholine receptor; alpha4/beta4 (Rattus norvegicus, UniProt P09483+P12392); test: Displacement of [3H]epibatidine from recombinant rat alpha-4-beta-4 nAChr in HEK293 cell line; format: cell-based
Chain of Neuronal acetylcholine receptor; alpha4/beta4 (P09483 whole entry): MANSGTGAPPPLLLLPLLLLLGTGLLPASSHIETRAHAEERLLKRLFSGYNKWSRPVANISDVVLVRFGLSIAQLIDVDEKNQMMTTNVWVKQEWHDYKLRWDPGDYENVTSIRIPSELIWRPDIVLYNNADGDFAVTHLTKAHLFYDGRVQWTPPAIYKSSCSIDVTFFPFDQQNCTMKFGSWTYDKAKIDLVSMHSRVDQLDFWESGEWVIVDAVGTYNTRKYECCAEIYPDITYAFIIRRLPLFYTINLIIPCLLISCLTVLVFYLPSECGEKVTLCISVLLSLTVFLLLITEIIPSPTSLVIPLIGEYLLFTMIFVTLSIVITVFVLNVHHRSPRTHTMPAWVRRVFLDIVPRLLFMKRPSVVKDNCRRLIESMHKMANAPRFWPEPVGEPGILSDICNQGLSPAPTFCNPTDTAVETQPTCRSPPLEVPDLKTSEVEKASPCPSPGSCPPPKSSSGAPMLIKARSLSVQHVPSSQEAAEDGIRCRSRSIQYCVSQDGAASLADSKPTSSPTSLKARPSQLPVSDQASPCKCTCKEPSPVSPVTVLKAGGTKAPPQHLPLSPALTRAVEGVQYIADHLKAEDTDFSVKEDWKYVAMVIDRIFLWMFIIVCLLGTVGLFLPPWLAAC
Chain of Neuronal acetylcholine receptor; alpha4/beta4 (P12392 whole entry): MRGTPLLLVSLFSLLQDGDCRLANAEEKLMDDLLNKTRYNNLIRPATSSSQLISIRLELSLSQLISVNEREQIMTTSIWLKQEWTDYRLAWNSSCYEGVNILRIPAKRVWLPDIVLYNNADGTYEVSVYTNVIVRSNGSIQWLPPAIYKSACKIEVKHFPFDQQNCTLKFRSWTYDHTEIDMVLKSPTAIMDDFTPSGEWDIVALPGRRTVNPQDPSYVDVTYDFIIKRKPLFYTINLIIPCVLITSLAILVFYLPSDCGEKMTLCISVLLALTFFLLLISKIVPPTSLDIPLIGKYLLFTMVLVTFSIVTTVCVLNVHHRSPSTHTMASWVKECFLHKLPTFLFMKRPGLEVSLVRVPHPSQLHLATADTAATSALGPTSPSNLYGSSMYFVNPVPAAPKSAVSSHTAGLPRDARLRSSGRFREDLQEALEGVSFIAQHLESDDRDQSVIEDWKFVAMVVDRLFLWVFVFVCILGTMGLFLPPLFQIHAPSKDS

[6] = Displacement of [3H]methyllycaconitine from chimeric alpha-7nAChR Y195F mutant/5HT3A receptor in tsA201 cells; format: cell-based, Homo sapiens; how it was run: as §1
[7] = Displacement of [3H]methyllycaconitine from chimeric alpha-7nAChR N107A mutant/5HT3A receptor in tsA201 cells; format: cell-based, Homo sapiens; how it was run: as §1
[8] = biological target: T1, Glycine receptor subunit alpha-1 (Homo sapiens, UniProt P23415); test: Antagonist activity at human glycine alpha-1 receptor in HEK293 cells by FMP assay; format: functional, cell-based
T1 sequence (P23415 whole entry): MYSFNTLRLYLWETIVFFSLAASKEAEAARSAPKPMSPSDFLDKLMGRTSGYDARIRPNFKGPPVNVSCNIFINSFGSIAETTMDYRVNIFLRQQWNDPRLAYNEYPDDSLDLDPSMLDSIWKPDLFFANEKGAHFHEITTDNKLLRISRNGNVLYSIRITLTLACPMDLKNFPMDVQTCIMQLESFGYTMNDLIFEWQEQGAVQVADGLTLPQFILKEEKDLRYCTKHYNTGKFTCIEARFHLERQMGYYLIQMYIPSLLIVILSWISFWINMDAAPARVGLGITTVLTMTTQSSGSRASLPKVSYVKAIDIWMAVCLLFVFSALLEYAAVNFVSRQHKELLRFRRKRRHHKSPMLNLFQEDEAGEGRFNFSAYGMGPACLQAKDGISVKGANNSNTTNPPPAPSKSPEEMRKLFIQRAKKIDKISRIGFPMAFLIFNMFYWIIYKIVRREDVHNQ

[9] = Displacement of [3H]methyllycaconitine from chimeric alpha7nAChR K145A mutant/5HT3A receptor in tsA201 cells; format: cell-based, Homo sapiens; how it was run: as §1
[10] = Displacement of [3H]methyllycaconitine from chimeric alpha-7nAChR K145R mutant /5HT3A receptor in tsA201 cells; format: cell-based, Homo sapiens; how it was run: as §1
[11] = biological target: Neuronal acetylcholine receptor; alpha3/beta4 (Rattus norvegicus, UniProt P04757+P12392); test: Antagonist activity at rat alpha3beta4 nAChR expressed in HEK293 cells by FMP assay; format: functional, cell-based, Homo sapiens
Chain of Neuronal acetylcholine receptor; alpha3/beta4 (P04757 whole entry): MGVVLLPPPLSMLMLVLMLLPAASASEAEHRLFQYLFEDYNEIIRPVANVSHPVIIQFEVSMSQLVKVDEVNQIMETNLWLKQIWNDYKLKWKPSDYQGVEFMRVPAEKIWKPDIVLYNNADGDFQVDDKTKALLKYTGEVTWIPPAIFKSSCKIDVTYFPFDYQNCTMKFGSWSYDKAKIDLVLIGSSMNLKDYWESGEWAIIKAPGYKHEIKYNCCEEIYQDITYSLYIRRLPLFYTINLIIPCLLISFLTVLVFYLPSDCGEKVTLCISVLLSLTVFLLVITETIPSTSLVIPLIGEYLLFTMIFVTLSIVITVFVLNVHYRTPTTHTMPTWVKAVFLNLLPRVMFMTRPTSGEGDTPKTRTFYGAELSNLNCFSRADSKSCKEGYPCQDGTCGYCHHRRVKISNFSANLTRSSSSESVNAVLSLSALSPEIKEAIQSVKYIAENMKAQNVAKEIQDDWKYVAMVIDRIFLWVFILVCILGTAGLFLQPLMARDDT
Chain of Neuronal acetylcholine receptor; alpha3/beta4 (P12392 whole entry): as the sequence (P12392 whole entry) above

[12] = biological target: T2, 5-hydroxytryptamine receptor 3A (Homo sapiens, UniProt P46098); test: Antagonist activity at human 5HT3A receptor expressed in HEK293 cells by FMP assay; format: functional, cell-based
T2 sequence (P46098 whole entry): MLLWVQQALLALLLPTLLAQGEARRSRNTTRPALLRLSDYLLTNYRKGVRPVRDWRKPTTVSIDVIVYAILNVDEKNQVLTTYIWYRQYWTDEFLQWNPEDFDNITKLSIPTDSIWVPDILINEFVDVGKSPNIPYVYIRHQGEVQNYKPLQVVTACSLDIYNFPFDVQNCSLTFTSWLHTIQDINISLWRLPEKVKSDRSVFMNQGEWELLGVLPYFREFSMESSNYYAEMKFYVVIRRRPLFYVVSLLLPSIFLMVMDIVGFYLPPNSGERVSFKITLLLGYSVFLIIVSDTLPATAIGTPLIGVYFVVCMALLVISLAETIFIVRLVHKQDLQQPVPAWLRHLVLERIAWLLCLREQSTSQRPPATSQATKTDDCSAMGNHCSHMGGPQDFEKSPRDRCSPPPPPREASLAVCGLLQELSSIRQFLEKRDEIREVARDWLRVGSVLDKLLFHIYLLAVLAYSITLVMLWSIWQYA

cells = format: functional, cell-based; conditions: Homo sapiens, HEK293
[13] = Antagonist activity at human alpha7nAChR Y93A mutant co-expressed with human Ric3 in tsA201 cells by FMP assay; format: functional, cell-based
[14] = biological target: Neuronal acetylcholine receptor subunit alpha-7 (Homo sapiens, UniProt P36544); test: Displacement of [3H]methyllycaconitine from human alpha-7 in tsA201 cells coexpressed with 5HT3A receptor; format: cell-based
Chain of Neuronal acetylcholine receptor subunit alpha-7 (P36544 whole entry): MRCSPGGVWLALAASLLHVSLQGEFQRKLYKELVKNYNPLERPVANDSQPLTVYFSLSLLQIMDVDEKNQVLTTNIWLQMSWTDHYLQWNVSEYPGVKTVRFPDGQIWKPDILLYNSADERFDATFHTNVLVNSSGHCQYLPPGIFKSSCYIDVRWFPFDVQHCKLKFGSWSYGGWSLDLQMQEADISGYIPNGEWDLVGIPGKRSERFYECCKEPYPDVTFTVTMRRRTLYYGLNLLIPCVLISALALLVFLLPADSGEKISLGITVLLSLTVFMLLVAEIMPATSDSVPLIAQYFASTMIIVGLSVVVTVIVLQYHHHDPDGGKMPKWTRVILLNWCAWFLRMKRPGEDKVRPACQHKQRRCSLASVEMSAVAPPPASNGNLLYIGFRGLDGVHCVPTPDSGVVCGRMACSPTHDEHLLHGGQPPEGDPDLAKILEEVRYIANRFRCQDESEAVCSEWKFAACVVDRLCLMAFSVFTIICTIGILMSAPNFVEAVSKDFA

[15] = Antagonist activity at human alpha-7 nAChR Y188A mutant coexpressed with human Ric3 in tsA201 cells by FMP assay; format: functional, cell-based
[16] = Displacement of [3H]methyllycaconitine from chimeric alpha-7nAChR W55A mutant /5HT3A receptor in tsA201 cells; format: cell-based, Homo sapiens; how it was run: as §1
tsA201 [17] = test: Displacement of [3H]methyllycaconitine from chimeric alpha-7nAChR W149Y mutant/5HT3A receptor W149Y mutant in tsA201 cells; format: cell-based; conditions: Homo sapiens; how it was run: as §1
[18] = biological target: Neuronal acetylcholine receptor; alpha4/beta2 (Rattus norvegicus, UniProt P09483+P12390); test: Displacement of [3H]epibatidine from rat recombinant alpha-4-beta-2 nAChR in HEK293 cell line; format: cell-based
Chain of Neuronal acetylcholine receptor; alpha4/beta2 (P09483 whole entry): as the sequence (P09483 whole entry) above
Chain of Neuronal acetylcholine receptor; alpha4/beta2 (P12390 whole entry): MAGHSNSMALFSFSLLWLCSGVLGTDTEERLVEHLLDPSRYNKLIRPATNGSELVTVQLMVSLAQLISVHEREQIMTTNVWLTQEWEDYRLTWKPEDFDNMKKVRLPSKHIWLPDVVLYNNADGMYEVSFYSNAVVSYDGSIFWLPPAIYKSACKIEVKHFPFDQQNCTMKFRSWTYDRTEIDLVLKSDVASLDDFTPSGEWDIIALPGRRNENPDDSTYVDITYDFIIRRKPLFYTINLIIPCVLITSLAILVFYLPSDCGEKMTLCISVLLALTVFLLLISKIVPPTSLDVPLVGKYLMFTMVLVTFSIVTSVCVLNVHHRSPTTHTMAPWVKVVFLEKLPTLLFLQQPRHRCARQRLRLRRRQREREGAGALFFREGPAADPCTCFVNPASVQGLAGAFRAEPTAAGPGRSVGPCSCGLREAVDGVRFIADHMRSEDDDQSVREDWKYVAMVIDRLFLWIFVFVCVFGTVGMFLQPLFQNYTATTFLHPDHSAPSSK

tsA201 [19] = test: Displacement of [3H]methyllycaconitine from chimeric alpha-7nAChR Y188A mutant/5-HT3A receptor in tsA201 cells; format: cell-based; conditions: Homo sapiens; how it was run: as §1
tsA201 [20] = test: Displacement of [3H]methyllycaconitine from chimeric alpha-7nAChR Y93A mutant/5HT3A receptor in tsA201 cells; format: cell-based; conditions: Homo sapiens; how it was run: as §1
[21] = Displacement of [3H]methyllycaconitine from chimeric alpha-7nAChR S150A mutant/5HT3A receptor in tsA201 cells; format: cell-based, Homo sapiens; how it was run: as §1
tsA201 [22] = test: Displacement of [3H]methyllycaconitine from chimeric alpha-7nAChR W149A mutant/5HT3A receptor in tsA201 cells; format: cell-based; conditions: Homo sapiens; how it was run: as §1

With O=[N+]([O-])c1ccc(C[N+]23CC[C@@H]4[C@@H]5[C@@H]6[C@@H](OCC=C(C2)[C@@H]6C[C@@H]43)N2c3ccccc3[C@@]34CC[N+]6(Cc7ccc([N+](=O)[O-])cc7)CC7=CCO[C@H]([C@@H]([C@H]23)[C@H]7C[C@@H]46)N5c2ccccc2)cc1.[Br-].[Br-] (some centres not stated) the Ki [1] was 740 nM, the pKi [1] was 6.13 and the Ki [2] was 37 nM. For the same compound, the pKi [2] was 7.43, the IC50 ([3]; read-out: IC50) was 1200 nM and the IC50 ([3]; read-out: pIC50 (converted)) was 1170 nM. For the same compound, the Ki [4] was 160 nM, the pKi [4] was 6.8 and the Ki [5] was > 100000 nM. The pKi ([5]; hek293) was < 4, the Ki [6] was 50 nM and the pKi [6] was 7.3. For the same compound, the Ki [7] was 17 nM, the pKi [7] was 7.76 and the IC50 [8] was > 100000 nM. The pIC50 ([8]; hek293) was < 4, the Ki [9] was 28 nM and the pKi [9] was 7.56. The Ki [10] was 58 nM, the pKi [10] was 7.24 and the pIC50 ([11]; hek293) was < 4. For the same compound, the IC50 ([11]; read-out: IC50) was > 100000 nM, the pIC50 ([12]; hek293) was < 4 and the IC50 ([12]; read-out: IC50) was > 100000 nM. For the same compound, the IC50 (cells; read-out: IC50) was > 100000 nM, the IC50 (cells; read-out: pIC50 (converted)) was > 100000 nM and the IC50 ([13]; read-out: IC50) was 19000 nM. For the same compound, the IC50 ([13]; read-out: pIC50 (converted)) was 19500 nM, the Ki ([14]; read-out: Ki) was 22 nM and the Ki ([14]; read-out: pKi (converted)) was 20 nM. It also gave an IC50 ([15]; read-out: IC50) of 15000 nM, an IC50 ([15]; read-out: pIC50 (converted)) of 15500 nM and a Ki [16] of 130 nM. For the same compound, the pKi [16] was 6.89, the Activity (tsA201 [17]) was “inactive” and the pKi ([18]; hek293) was < 4. The Ki ([18]; read-out: Ki) was > 100000 nM, the Activity (tsA201 [19]) was “inactive” and the Activity (tsA201 [20]) was “inactive”. For the same compound, the Ki [21] was 35 nM, the pKi [21] was 7.45 and the Activity (tsA201 [22]) was “inactive”.
